Results reported in the RNAGym collection of RNA variant scans (doi:10.1038/s41586-018-0170-7).

B1: tRNA (parent)
chain: GUUCCGUUGGCGUAAUGGUAACGCGUCUCCCUCCUAAGGAGAAGACUGCGGGUUCGAGUCCCGUACGGAACG

Variants of: B1
Assay: yeast fitness, log relative to wild type (ln ratio); higher = fitter; tRNA-Arg(CCU), competitive growth, 37 C, 1 M NaCl
Procedure, shortened: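 In BY4742 missing the chromosomal gene, a combinatorial tRNA-Arg(CCU) variant library was maintained on a HIS3 centromeric plasmid. Selection ran ~6.5 generations (~26.5 h) in SC-HIS 1M NaCl at 37 °C, following 4 generations in SC-HIS at 30 °C, with three outputs per input and variant counts by 125 bp paired-end Illumina sequencing. Fitness is the natural log of a genotype's generations relative to the wild type's, with generations taken as inverse-variance-weighted, OD-scaled log2 output/input frequency.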

Variant | yeast fitness (ln)
GGUCCGUUGGCGUAAUGGUAACGCGUUUCCCUCCUAAGGAGAAGAUUGCGGGUUCGAGUCCCGUAAGGAAUG | -0.163
GGUCCGUUGGCGUAAUGGUAACGCGUUUCCCUCCUAAGGAGACGACUGCGGGUUCGAGUCCCGUAAGGAUCG | -0.0548
GGUCCGUUGGCGUAAUGGUAACGCGUUUCCCUCCUAAGGAGACGACUGCGGGUUCGAGUCCCGUAAGGAGCG | -0.179
GGUCCGUUGGCGUAAUGGUAACGCGUUUCCCUCCUAAGGAGACGAUUGCGGGUUCGAGUCCCGUAAGGAUCG | -0.0794
GGUCCGUUGGCGUAAUGGUAACGCGUUUCCCUCCUAAGGAGAAGACUGCGGGUUCGAGUCCCGUACGGGACG | -0.0592
GGUCCGUUGGCGUAAUGGUAACGCGUUUCCCUCCUAAGGAGACGAUUGCGGGUUCGAGUCCCGUAUGGGGUG | -0.249
GGUCCGUUGGCGUAAUGGUAACGCGUUUCCCUCCUAAGGAGAAGAUUGCGGGUUCGAGUCCCGUAUGGGGCG | -0.187
GGUCCGUUGGCGUAAUGGUAACGCGUUUCCCUCCUAAGGAGAAGACUGCGGGUUCGAGUCCCGUACGGAGCG | -0.136
GGUCCGUUGGCGUAAUGGUAACGCGUUUCCCUCCUAAGGAGAAGACUGCGGGUUCGAGUCCCGUACGGAUCG | -0.0184
GGUCCGUUGGCGUAAUGGUAACGCGUUUCCCUCCUAAGGAGACGAUUGCGGGUUCGAGUCCCGUAUGGAAUG | -0.292
GGUCCGUUGGCGUAAUGGUAACGCGUUUCCCUCCUAAGGAGAAGACUGCGGGUUCGAGUCCCGUACGGAUUG | -0.0745
GGUCCGUUGGCGUAAUGGUAACGCGUUUCCCUCCUAAGGAGAAGACUGCGGGUUCGAGUCCCGUACGGGGUG | -0.178
GGUCCGUUGGCGUAAUGGUAACGCGUUUCCCUCCUAAGGAGACGACUGCGGGUUCGAGUCCCGUAUGGAGUG | -0.331
GGUCCGUUGGCGUAAUGGUAACGCGUUUCCCUCCUAAGGAGACGAUUGCGGGUUCGAGUCCCGUAUGGGAUG | -0.394
GGUCCGUUGGCGUAAUGGUAACGCGUUUCCCUCCUAAGGAGACGAUUGCGGGUUCGAGUCCCGUACGGAAUG | -0.0621
GGUCCGUUGGCGUAAUGGUAACGCGUUUCCCUCCUAAGGAGAAGAUUGCGGGUUCGAGUCCCGUAAGGGGCG | -0.163
GGUCCGUUGGCGUAAUGGUAACGCGUUUCCCUCCUAAGGAGAAGAUUGCGGGUUCGAGUCCCGUAAGGGUCG | -0.0493
GGUCCGUUGGCGUAAUGGUAACGCGUUUCCCUCCUAAGGAGACGAUUGCGGGUUCGAGUCCCGUAUGGAUUG | -0.265
GGUCCGUUGGCGUAAUGGUAACGCGUUUCCCUCCUAAGGAGAAGACUGCGGGUUCGAGUCCCGUACGGGAUG | -0.152
GGUCCGUUGGCGUAAUGGUAACGCGUUUCCCUCCUAAGGAGACGACUGCGGGUUCGAGUCCCGUAUGGAAUG | -0.364
GGUCCGUUGGCGUAAUGGUAACGCGUUUCCCUCCUAAGGAGAAGAUUGCGGGUUCGAGUCCCGUACGGGGUG | -0.169
GGUCCGUUGGCGUAAUGGUAACGCGUUUCCCUCCUAAGGAGACGACUGCGGGUUCGAGUCCCGUAAGGGGUG | -0.305
GGUCCGUUGGCGUAAUGGUAACGCGUUUCCCUCCUAAGGAGACGACUGCGGGUUCGAGUCCCGUAAGGGUCG | -0.291
GGUCCGUUGGCGUAAUGGUAACGCGUUUCCCUCCUAAGGAGACGACUGCGGGUUCGAGUCCCGUAAGGGGCG | -0.42
GGUCCGUUGGCGUAAUGGUAACGCGUUUCCCUCCUAAGGAGAAGAUUGCGGGUUCGAGUCCCGUACGGAACG | -0.0742

Variant | yeast fitness (ln)
GGUCCGUUGGCGUAAUGGUAACGCGUUUCCCUCCUAAGGAGAAGACUGCGGGUUCGAGUCCCGUACGGGUUG | -0.518
GGUCCGUUGGCGUAAUGGUAACGCGUUUCCCUCCUAAGGAGAAGAUUGCGGGUUCGAGUCCCGUAAGGAGUG | -0.228
GGUCCGUUGGCGUAAUGGUAACGCGUUUCCCUCCUAAGGAGACGAUUGCGGGUUCGAGUCCCGUAUGGAACG | -0.146
GGUCCGUUGGCGUAAUGGUAACGCGUUUCCCUCCUAAGGAGACGAUUGCGGGUUCGAGUCCCGUAUGGGGCG | -0.275
GGUCCGUUGGCGUAAUGGUAACGCGUUUCCCUCCUAAGGAGACGAUUGCGGGUUCGAGUCCCGUAUGGGUCG | -0.221
GGUCCGUUGGCGUAAUGGUAACGCGUUUCCCUCCUAAGGAGACGACUGCGGGUUCGAGUCCCGUAAGGAAUG | -0.238
GGUCCGUUGGCGUAAUGGUAACGCGUUUCCCUCCUAAGGAGACGACUGCGGGUUCGAGUCCCGUAUGGGGCG | -0.348
GGUCCGUUGGCGUAAUGGUAACGCGUUUCCCUCCUAAGGAGACGACUGCGGGUUCGAGUCCCGUAUGGGUCG | -0.346
GGUCCGUUGGCGUAAUGGUAACGCGUUUCCCUCCUAAGGAGAAGACUGCGGGUUCGAGUCCCGUACGGAGUG | -0.178
GGUCCGUUGGCGUAAUGGUAACGCGUUUCCCUCCUAAGGAGAAGAUUGCGGGUUCGAGUCCCGUAUGGAACG | -0.0703
GGUCCGUUGGCGUAAUGGUAACGCGUUUCCCUCCUAAGGAGAAGAUUGCGGGUUCGAGUCCCGUAAGGAACG | -0.0734
GGUCCGUUGGCGUAAUGGUAACGCGUUUCCCUCCUAAGGAGAAGACUGCGGGUUCGAGUCCCGUACGGGGCG | -0.217
GGUCCGUUGGCGUAAUGGUAACGCGUUUCCCUCCUAAGGAGAAGACUGCGGGUUCGAGUCCCGUACGGGUCG | -0.0281
GGUCCGUUGGCGUAAUGGUAACGCGUUUCCCUCCUAAGGAGACGACUGCGGGUUCGAGUCCCGUAUGGAUUG | -0.333
GGUCCGUUGGCGUAAUGGUAACGCGUUUCCCUCCUAAGGAGAAGAUUGCGGGUUCGAGUCCCGUAUGGGACG | -0.211
GGUCCGUUGGCGUAAUGGUAACGCGUUUCCCUCCUAAGGAGACGACUGCGGGUUCGAGUCCCGUAAGGGUUG | -0.477
GGUCCGUUGGCGUAAUGGUAACGCGUUUCCCUCCUAAGGAGAAGAUUGCGGGUUCGAGUCCCGUACGGGUUG | -0.563
GGUCCGUUGGCGUAAUGGUAACGCGUUUCCCUCCUAAGGAGACGAUUGCGGGUUCGAGUCCCGUAAGGAUUG | -0.262
GGUCCGUUGGCGUAAUGGUAACGCGUUUCCCUCCUAAGGAGACGAUUGCGGGUUCGAGUCCCGUAUGGAGUG | -0.231
GGUCCGUUGGCGUAAUGGUAACGCGUUUCCCUCCUAAGGAGACGACUGCGGGUUCGAGUCCCGUAAGGAGUG | -0.257
GGUCCGUUGGCGUAAUGGUAACGCGUUUCCCUCCUAAGGAGAAGAUUGCGGGUUCGAGUCCCGUAAGGGAUG | -0.301
GGUCCGUUGGCGUAAUGGUAACGCGUUUCCCUCCUAAGGAGAAGAUUGCGGGUUCGAGUCCCGUAAGGGGUG | -0.184
GGUCCGUUGGCGUAAUGGUAACGCGUUUCCCUCCUAAGGAGAAGAUUGCGGGUUCGAGUCCCGUACGGAGUG | -0.216
GGUCCGUUGGCGUAAUGGUAACGCGUUUCCCUCCUAAGGAGACGAUUGCGGGUUCGAGUCCCGUAUGGAUCG | -0.271
GGUCCGUUGGCGUAAUGGUAACGCGUUUCCCUCCUAAGGAGACGAUUGCGGGUUCGAGUCCCGUAUGGAGCG | -0.161

Variant | yeast fitness (ln)
GGUCCGUUGGCGUAAUGGUAACGCGUUUCCCUCCUAAGGAGACGACUGCGGGUUCGAGUCCCGUAUGGGUUG | -0.42
GGUCCGUUGGCGUAAUGGUAACGCGUUUCCCUCCUAAGGAGACGAUUGCGGGUUCGAGUCCCGUAUGGGUUG | -0.395
GGUCCGUUGGCGUAAUGGUAACGCGUUUCCCUCCUAAGGAGAAGAUUGCGGGUUCGAGUCCCGUAAGGGUUG | -0.383
GGUCCGUUGGCGUAAUGGUAACGCGUUUCCCUCCUAAGGAGACGACUGCGGGUUCGAGUCCCGUAUGGGAUG | -0.354
GGUCCGUUGGCGUAAUGGUAACGCGUUUCCCUCCUAAGGAGAAGAUUGCGGGUUCGAGUCCCGUACGGGAUG | -0.112
GGUCCGUUGGCGUAAUGGUAACGCGUUUCCCUCCUAAGGAGACGAUUGCGGGUUCGAGUCCCGUAAGGAGUG | -0.162
GGUCCGUUGGCGUAAUGGUAACGCGUUUCCCUCCUAAGGAGAAGAUUGCGGGUUCGAGUCCCGUACGGAGCG | -0.0813
GGUCCGUUGGCGUAAUGGUAACGCGUUUCCCUCCUAAGGAGAAGAUUGCGGGUUCGAGUCCCGUACGGAUCG | -0.00918
GGUCCGUUGGCGUAAUGGUAACGCGUUUCCCUCCUAAGGAGAAGAUUGCGGGUUCGAGUCCCGUAAGGAUUG | -0.134
GGUCCGUUGGCGUAAUGGUAACGCGUUUCCCUCCUAAGGAGAAGAUUGCGGGUUCGAGUCCCGUACGGGACG | -0.0724
GGUCCGUUGGCGUAAUGGUAACGCGUUUCCCUCCUAAGGAGACGACUGCGGGUUCGAGUCCCGUAAGGGAUG | -0.355
GGUCCGUUGGCGUAAUGGUAACGCGUUUCCCUCCUAAGGAGACGACUGCGGGUUCGAGUCCCGUAAGGAACG | -0.171
GGUCCGUUGGCGUAAUGGUAACGCGUUUCCCUCCUAAGGAGACGACUGCGGGUUCGAGUCCCGUAUGGAACG | -0.214
GGUCCGUUGGCGUAAUGGUAACGCGUUUCCCUCCUAAGGAGACGAUUGCGGGUUCGAGUCCCGUAUGGGACG | -0.231
GGUCCGUUGGCGUAAUGGUAACGCGUUUCCCUCCUAAGGAGAAGAUUGCGGGUUCGAGUCCCGUAAGGAUCG | -0.143
GGUCCGUUGGCGUAAUGGUAACGCGUUUCCCUCCUAAGGAGAAGAUUGCGGGUUCGAGUCCCGUAAGGAGCG | -0.0963
GGUCCGUUGGCGUAAUGGUAACGCGUUUCCCUCCUAAGGAGACGACUGCGGGUUCGAGUCCCGUACGGAAUG | -0.157
GGUCCGUUGGCGUAAUGGUAACGCGUUUCCCUCCUAAGGAGACGACUGCGGGUUCGAGUCCCGUAUGGGGUG | -0.402
GGUCCGUUGGCGUAAUGGUAACGCGUUUCCCUCCUAAGGAGACGAUUGCGGGUUCGAGUCCCGUAAGGAAUG | -0.182
GGUCCGUUGGCGUAAUGGUAACGCGUUUCCCUCCUAAGGAGAAGAUUGCGGGUUCGAGUCCCGUACGGGGCG | -0.355
GGUCCGUUGGCGUAAUGGUAACGCGUUUCCCUCCUAAGGAGAAGAUUGCGGGUUCGAGUCCCGUACGGGUCG | -0.0139
GGUCCGUUGGCGUAAUGGUAACGCGUUUCCCUCCUAAGGAGAAGAUUGCGGGUUCGAGUCCCGUACGGAUUG | -0.0474
GGUCCGUUGGCGUAAUGGUAACGCGUUUCCCUCCUAAGGAGACGACUGCGGGUUCGAGUCCCGUAAGGAUUG | -0.319
GGUCCGUUGGCGUAAUGGUAACGCGUUUCCCUCCUAAGGAGACGACUGCGGGUUCGAGUCCCGUAUGGAUCG | -0.205
GGUCCGUUGGCGUAAUGGUAACGCGUUUCCCUCCUAAGGAGACGACUGCGGGUUCGAGUCCCGUAUGGAGCG | -0.257
